Sampled rows, rich in hits. Any-hit rate of the full collection: about 3.1%.
UBC13 inh = human UBC13 polyubiquitination inhibition | P61088 | UBC13 polyubiquitin chain formation, TR-FRET | inhibition, % at 20 µM | hit rate 0.47% among 330,000; in the data active means inhibition above about 45%, passing the limit was not always enough
Target sequence (P61088 whole entry, looked up): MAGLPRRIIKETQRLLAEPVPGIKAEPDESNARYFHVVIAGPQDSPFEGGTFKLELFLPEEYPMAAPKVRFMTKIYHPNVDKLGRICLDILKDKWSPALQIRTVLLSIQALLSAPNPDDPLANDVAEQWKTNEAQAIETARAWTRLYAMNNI
SENP8 block-1 = inhibitors of human SENP8 protease. Q96LD8. purified SENP8, Z-RLRGG-aminoluciferin cleavage, luminescence. inhibition, % at 10 µM. hit rate 1.2% among 330,000. AID 2540; in the data active means inhibition above about 50%
SENP8 block-2 = inhibitors of human SENP8 protease; inhibition, % at 20 µM; Q96LD8; recombinant SENP8, Nedd8 substrate fluorescence; hit rate 0.64% among 360,000; in the data active means inhibition mostly above about 40%, no sharp cut-off; inactive means mostly below about 27%
SENP6 inh = inhibitors of human SENP6 protease | Q9GZR1 | Recombinant SENP6 catalytic domain, aminoluciferin luminescence | inhibition, % at 10 µM | hit rate 1.8% among 330,000;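 active means inhibition above about 50% at the single tested dose, limit read from the data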
Apaf1 inhib = inhibitors of human Apaf-1 apoptosome; reconstituted apoptosome caspase-3 activity, DEVD-Rh110 fluorescence; inhibition, % at 20 µM; hit rate 0.71% among 330,000; O14727; active means inhibition of at least 40% at 20 µM
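Medium: Hepes buffer, pH 7.5 / System: biochemical Apaf-1 apoptosome reconstitution / Measured by: Rh110 fluorescence, excitation 480 nm, emission 540 nm / Times: compound with Apaf-1, dATP, procaspase-3 30 min, then 50 min reaction, room temperature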
SENP7 inh = SENP7 protease inhibition | recombinant SENP7, Z-RLRGG-aminoluciferin luminescence, 40 min | hit rate 1.5% among 330,000 | inhibition, % at 5 µM | Q9BQF6;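 active means inhibition above about 50% at the single test dose, limit read from the data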
Target sequence (Q9BQF6 706-1050 limits assumed): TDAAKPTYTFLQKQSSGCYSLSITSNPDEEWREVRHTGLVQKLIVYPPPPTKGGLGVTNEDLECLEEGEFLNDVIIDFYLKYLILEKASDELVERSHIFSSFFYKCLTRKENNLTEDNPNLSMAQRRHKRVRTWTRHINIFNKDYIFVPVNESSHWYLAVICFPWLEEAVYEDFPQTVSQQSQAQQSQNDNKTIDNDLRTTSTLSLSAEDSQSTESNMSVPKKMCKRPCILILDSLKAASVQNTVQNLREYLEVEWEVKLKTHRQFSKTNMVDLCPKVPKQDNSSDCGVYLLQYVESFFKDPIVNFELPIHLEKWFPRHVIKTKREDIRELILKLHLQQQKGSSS
Each line names hits and unclear results; the compound was inactive in the other large screens.

O=C1c2ccccc2C(=O)c2c(NCCCN(CCO)CCO)cccc21	SENP8 block-2 44
CC(=O)N1CCN(C(=O)c2cccc(S(=O)(=O)N3CCN(c4ccc(F)cc4)CC3)c2)CC1	none
CC1(C)CN(Cc2ccccc2)C(=O)[C@H]1CC(=O)Nc1ccc(Br)cc1	none (no result: UBC13 inh, SENP8 block-1, SENP6 inh, Apaf1 inhib, SENP7 inh)
CN1C(=O)/C(=C/c2ccc(-c3ccccc3[N+](=O)[O-])o2)SC1=Nc1ccc(Cl)c(C(=O)O)c1	SENP8 block-2 41.7 (no result: UBC13 inh, SENP8 block-1, SENP6 inh, Apaf1 inhib, SENP7 inh)
CN(C)CCCNS(=O)(=O)c1ccc(N2CCC(c3ccc(Cl)cc3)=N2)cc1	UBC13 inh 55, Apaf1 inhib 73 (no result: SENP8 block-2)
COc1ccc(/C=C/C(=O)c2ccccn2)cc1	none
CCOC(=O)C1CCN(c2ccc(Cl)nn2)CC1	none
CCN(CC(=O)NCc1cccs1)C(=O)C1CC(=O)N(c2ccc(OC)cc2OC)C1 (stereo not drawn)	Apaf1 inhib 51
Cc1ccc(NC(=O)COC(=O)c2ccc([N+](=O)[O-])s2)c(C)c1	none
N/C(=N\N=C\c1ccc(O)c(O)c1)c1nonc1N	SENP8 block-1 96, SENP6 inh 99, SENP7 inh 99
Cc1nonc1C(=O)N/N=C/c1ccc(O)c(O)c1	SENP8 block-1 96, SENP6 inh 97, SENP7 inh 99
O=C(COC(=O)/C=C/c1cccc(F)c1)NCc1ccc2c(c1)OCO2	none (no result: UBC13 inh, SENP8 block-1, SENP6 inh, Apaf1 inhib, SENP7 inh)
CC(C)[C@H](CO)Nc1nc(Nc2ccc(Cl)c(C(=O)O)c2)c2ncn(C(C)C)c2n1	Apaf1 inhib 44
CC(=O)NC(c1ccc(F)c(F)c1)c1nc(-c2cc3ccccc3o2)cs1 (stereo not drawn)	none (no result: UBC13 inh, SENP8 block-1, SENP6 inh, Apaf1 inhib, SENP7 inh)
O=C(N/N=C/c1ccccc1OCC(=O)N1CCCC1)C(=O)Nc1ccccc1F	SENP6 inh 70.0, SENP7 inh 61.5
CCCCNC(=O)c1nc(C2CCNCC2)oc1-c1cccc(C(F)(F)F)c1	none (no result: UBC13 inh, SENP8 block-1, SENP6 inh, Apaf1 inhib, SENP7 inh)
COc1cc(/C=C2\SC(=S)N(NS(=O)(=O)c3ccccc3)C2=O)ccc1O	SENP8 block-2 48
O=C(COc1ccccc1)Nc1cc(Cl)ccc1Cl	none
Oc1c(C=NCc2ccncc2)sc2ccccc12	none (no result: SENP8 block-2)
COc1ccc(-c2nnc(-c3ccc(N(C)C)cc3)o2)cc1	none
Cc1cccc(NC(=O)Cn2c(O)c(N=NC(N)=S)c3ccccc32)c1	none
CCOC(=O)C1CCN(C(=O)c2ccc(C)o2)CC1	none
O=C(Nc1ccc(C2=NCCN2)cc1)c1ccc(Cl)c(C(=O)Nc2ccc(C3=NCCN3)cc2)c1	UBC13 inh 106 (no result: SENP8 block-2)
CCCCn1nnnc1C(c1ccccc1)N1CCN(c2ncccc2C(F)(F)F)CC1 (stereo not drawn)	none (no result: UBC13 inh, SENP8 block-1, SENP6 inh, Apaf1 inhib, SENP7 inh)
O=C(NN=Cc1cc([N+](=O)[O-])ccc1O)c1cccc2ccccc12	none (no result: UBC13 inh, SENP8 block-1, SENP6 inh, Apaf1 inhib, SENP7 inh)
CCCC[C@@H]1CC2=C(C(=O)OC(C)(C)O2)[C@@H](c2ccc(F)cc2)O1	none (no result: UBC13 inh, SENP8 block-1, SENP6 inh, Apaf1 inhib, SENP7 inh)
OC(CN1CCN(c2cccc(Cl)c2)CC1)c1ccccc1 (stereo not drawn)	none
Cc1ccc(/C=C2\SC(=S)N(CCCC(=O)Nc3cccc(C(=O)O)c3)C2=O)cc1	SENP8 block-1 87, SENP6 inh 91, SENP7 inh 61
CC(C)(C)c1ccc(OC(=O)Nc2ccc(O)c(C(=O)O)c2)cc1	SENP8 block-1 72, SENP6 inh 83
O=C(O)c1cc(N/N=C/C=C/c2ccccc2[N+](=O)[O-])ccc1Cl	SENP8 block-1 52.4
CCCOc1ccc(N)cc1N	SENP8 block-1 52, Apaf1 inhib 91
COC(=O)C(=Cc1ccncc1)c1cccc2ccccc12	none (no result: UBC13 inh, SENP8 block-1, SENP6 inh, Apaf1 inhib, SENP7 inh)
CC(=O)OC(C)C1C2=C(C(=O)CC1(C)O)C(=O)c1c(ccc(-c3ccc4c(c3O)C(=O)C3=C(C4=O)C(C(C)OC(C)=O)C(C)(O)CC3=O)c1O)C2=O (stereo not drawn)	SENP8 block-2 49 (no result: UBC13 inh, SENP8 block-1, SENP6 inh, Apaf1 inhib, SENP7 inh)
CCNC(=O)C1(C)CCCN(C(=O)c2sccc2C)C1 (stereo not drawn)	none (no result: UBC13 inh, SENP8 block-1, SENP6 inh, Apaf1 inhib, SENP7 inh)

High-throughput results (PubChem)
